Measured values: ChEMBL document CHEMBL2406998, “Discovery of benzamide analogs as negative allosteric modulators of human neuronal nicotinic receptors: pharmacophore modeling and structure-activity relationship studies” (Bioorg Med Chem, 2013)
The source made the active and inactive calls. The calls are words filed in the database; no cut-off is given here.

How the values were obtained:
[1] = target: T1, Neuronal acetylcholine receptor; alpha4/beta2 (Homo sapiens, UniProt P17787+P43681); assay: Agonist activity at human alpha4beta2 nAChR; format: protein-complex assay
T1 sequence (P17787 whole entry): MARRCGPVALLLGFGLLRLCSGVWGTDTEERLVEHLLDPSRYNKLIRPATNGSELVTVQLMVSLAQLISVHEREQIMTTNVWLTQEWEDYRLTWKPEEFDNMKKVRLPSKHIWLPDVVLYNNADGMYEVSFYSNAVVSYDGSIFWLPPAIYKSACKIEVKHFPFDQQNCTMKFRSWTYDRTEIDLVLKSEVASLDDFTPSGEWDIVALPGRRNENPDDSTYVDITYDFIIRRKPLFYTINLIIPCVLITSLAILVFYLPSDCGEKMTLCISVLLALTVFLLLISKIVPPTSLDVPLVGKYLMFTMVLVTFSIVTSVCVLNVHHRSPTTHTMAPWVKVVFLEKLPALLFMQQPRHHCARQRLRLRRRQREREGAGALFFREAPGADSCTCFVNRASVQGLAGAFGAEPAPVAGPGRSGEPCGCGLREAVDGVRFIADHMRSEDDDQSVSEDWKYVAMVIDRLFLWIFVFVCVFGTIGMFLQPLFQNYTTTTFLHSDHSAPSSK
T1 sequence (P43681 whole entry): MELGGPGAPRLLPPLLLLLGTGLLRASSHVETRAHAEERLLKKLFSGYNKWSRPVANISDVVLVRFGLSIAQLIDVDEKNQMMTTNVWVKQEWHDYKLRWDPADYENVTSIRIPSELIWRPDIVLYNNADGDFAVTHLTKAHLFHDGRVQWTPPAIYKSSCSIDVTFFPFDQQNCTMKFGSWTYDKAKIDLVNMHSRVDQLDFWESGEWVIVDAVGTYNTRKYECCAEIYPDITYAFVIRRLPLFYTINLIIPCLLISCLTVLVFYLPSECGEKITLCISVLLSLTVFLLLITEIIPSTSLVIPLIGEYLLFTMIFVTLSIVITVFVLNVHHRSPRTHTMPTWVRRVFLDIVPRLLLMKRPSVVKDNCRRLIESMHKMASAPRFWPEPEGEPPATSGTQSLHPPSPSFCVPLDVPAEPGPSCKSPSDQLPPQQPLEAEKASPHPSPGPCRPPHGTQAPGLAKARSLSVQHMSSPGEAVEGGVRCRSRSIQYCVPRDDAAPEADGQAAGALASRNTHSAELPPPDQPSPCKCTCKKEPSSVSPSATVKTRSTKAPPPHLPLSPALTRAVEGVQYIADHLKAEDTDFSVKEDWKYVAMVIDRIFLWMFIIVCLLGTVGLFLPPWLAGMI
Procedure, shortened: (§1)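 HEK tsA201 cells stably expressing the human receptor subtype, plated 24 h ahead at 37 °C, 5% CO2 in supplemented DMEM to a ~100% confluent monolayer. Washed with HEPES-buffered Krebs, loaded 1 h at room temperature with 50% Calcium 5 NW dye. Compounds as HCl salts from 0.01 M DMSO stocks, six concentrations 0.1–100 µM in HBK. Intracellular calcium fluorescence read every 1.5 s (ex 485/em 525 nm).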

[2] = target: T2, Neuronal acetylcholine receptor; alpha3/beta4 (Homo sapiens, UniProt P30926+P32297); assay: Agonist activity at human alpha3beta4 nAChR; format: protein-complex assay; procedure, shortened: as §1
T2 sequence (P30926 whole entry): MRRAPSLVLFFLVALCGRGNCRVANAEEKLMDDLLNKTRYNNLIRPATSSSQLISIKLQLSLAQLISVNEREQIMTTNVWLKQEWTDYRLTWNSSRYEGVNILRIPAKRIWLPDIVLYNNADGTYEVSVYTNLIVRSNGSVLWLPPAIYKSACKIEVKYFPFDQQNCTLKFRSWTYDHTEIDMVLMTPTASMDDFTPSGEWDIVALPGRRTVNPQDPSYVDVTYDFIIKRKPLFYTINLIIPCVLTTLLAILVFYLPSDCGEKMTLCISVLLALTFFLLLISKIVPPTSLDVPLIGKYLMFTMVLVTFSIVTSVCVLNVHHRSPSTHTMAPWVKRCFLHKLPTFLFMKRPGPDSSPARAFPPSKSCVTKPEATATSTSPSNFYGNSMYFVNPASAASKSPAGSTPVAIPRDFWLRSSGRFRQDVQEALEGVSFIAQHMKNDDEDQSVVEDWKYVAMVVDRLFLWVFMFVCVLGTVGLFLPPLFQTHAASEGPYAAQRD
T2 sequence (P32297 whole entry): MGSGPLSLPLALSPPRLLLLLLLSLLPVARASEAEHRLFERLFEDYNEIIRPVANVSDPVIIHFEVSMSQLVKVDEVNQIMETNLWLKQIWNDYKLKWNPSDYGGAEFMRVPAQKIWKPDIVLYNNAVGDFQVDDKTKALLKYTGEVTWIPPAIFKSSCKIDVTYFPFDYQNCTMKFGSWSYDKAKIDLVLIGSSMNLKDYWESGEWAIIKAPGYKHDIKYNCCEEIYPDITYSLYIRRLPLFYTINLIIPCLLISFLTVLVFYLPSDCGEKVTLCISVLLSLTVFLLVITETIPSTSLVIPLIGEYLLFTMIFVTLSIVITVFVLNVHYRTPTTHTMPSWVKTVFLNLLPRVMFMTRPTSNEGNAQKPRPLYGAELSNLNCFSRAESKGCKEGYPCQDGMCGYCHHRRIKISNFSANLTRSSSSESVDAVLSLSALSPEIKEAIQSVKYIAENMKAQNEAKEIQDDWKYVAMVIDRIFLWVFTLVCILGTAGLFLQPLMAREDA

[3] = target: T1, Neuronal acetylcholine receptor; alpha4/beta2; assay: Non-competitive antagonist activity at human alpha4beta2 nAChR expressed in HEK-tsA201 cells assessed as intracellular calcium level at 0.1 to 100 uM by fluorescence plate reader analysis in presence of epibatidine; format: cell-based
Procedure, shortened: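 Epibatidine concentration-response curves were run with and without test compound on hα4β2-expressing HEK tsA201 cells. The read-out was the calcium accumulation assay: cells loaded with Calcium 5 NW dye for 1 h at room temperature in HEPES-buffered Krebs, fluorescence read at ex 485/em 525 nm every 1.5 s. Compound dilutions of 0.1–100 µM were made from DMSO stocks, with DMSO below 1%.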

[4] = target: T1, Neuronal acetylcholine receptor; alpha4/beta2; assay: Antagonist activity at human alpha4beta2 nAChR expressed in HEK-tsA201 cells assessed as inhibition of epibatidine-induced intracellular calcium level by fluorescence plate reader analysis; format: cell-based
Procedure, shortened: (§2)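 Stably transfected HEK tsA201 cells were plated 24 h ahead and grown at 37 °C, 5% CO2 in supplemented DMEM to a ~100% confluent monolayer. They were washed with HEPES-buffered Krebs, then loaded with 50% Calcium 5 NW dye for 1 h at room temperature. Compounds (HCl salts, six concentrations 0.1–100 µM, DMSO <1%) were tested against 1 µM epibatidine. Fluorescence was read at ex 485/em 525 nm every 1.5 s.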

[5] = target: T2, Neuronal acetylcholine receptor; alpha3/beta4; assay: Antagonist activity at human alpha3beta4 nAChR expressed in HEK-tsA201 cells assessed as inhibition of epibatidine-induced intracellular calcium level by fluorescence plate reader analysis; format: cell-based; procedure, shortened: as §2
Homo sapiens = species: Homo sapiens; assay: Selectivity ratio of IC50 for human alpha3beta4 nAChR to IC50 for human alpha4beta2 nAChR

Row | SMILES | Activity [1] | Activity [2] | Activity [3] | IC50 [4] | IC50 [5] | Ratio IC50 (Homo sapiens)
1 | CCCCNc1cccc(NC(=O)c2ccc(OCCC)cc2)n1 | inactive | inactive | – | – | – | –
2 | C=CCOc1ccc(C(=O)Nc2cccc(C)n2)cc1 | inactive | inactive | Active | – | – | –
3 | CCCOc1ccc(C(=O)Nc2cccc(Cl)n2)cc1 | inactive | – | – | – | – | –
4 | C=CCOc1ccc(C(=O)Nc2cccc(Cl)n2)cc1 | inactive | – | – | – | – | –
5 | CCCCCNc1cccc(NC(=O)c2ccc(OCCC)cc2)n1 | inactive | inactive | – | – | – | –
6 | C=CCOc1ccc(C(=O)Nc2cccc(NCCCC)n2)cc1 | inactive | inactive | – | – | – | –
7 | C=CCOc1ccc(C(=O)Nc2ccccn2)cc1 | inactive | inactive | – | – | – | –
8 | CCCOc1ccc(C(=O)Nc2cccc(Nc3ccccc3F)n2)cc1 | inactive | inactive | – | – | – | –
9 | CNC1(C)C2CCC(C2)C1(C)C (stereo not drawn) [MECAMYLAMINE] | – | – | – | 0.6 µM | – | –
10 | CCCOc1ccc(C(=O)Nc2cccc(NCc3ccccc3)n2)cc1 | inactive | inactive | – | – | – | –
11 | C=CCOc1ccc(C(=O)Nc2cccc(NCCC)n2)cc1 | inactive | inactive | – | – | – | –
12 | COc1cc2c3cc1Oc1cc(ccc1O)C[C@@H]1c4c(cc(OC)c(O)c4Oc4ccc(cc4)C[C@@H]3N(C)CC2)CC[N+]1(C)C | – | – | – | 9.2 µM | 6.8 µM | –
13 | CCOc1ccc(C(=O)Nc2cc(C)cc(C)n2)cc1 | inactive | inactive | – | 17.1 µM | 17.4 µM | 1
14 | CCCOc1ccc(C(=O)Nc2cccc(Br)n2)cc1 | inactive | – | – | – | – | –
15 | CCCOc1ccc(C(=O)Nc2cccc(Nc3ccc(OC)cc3)n2)cc1 | inactive | inactive | – | – | – | –
16 | CCCNc1cccc(NC(=O)c2ccc(OCCC)cc2)n1 | inactive | inactive | – | – | – | –
17 | C#CCOc1ccc(C(=O)Nc2cccc(C)n2)cc1 | inactive | inactive | – | 19.4 µM | 21.7 µM | 1.1
18 | C=CCOc1ccc(C(=O)Nc2cccc(Br)n2)cc1 | inactive | inactive | – | – | – | –
19 | CCCOc1ccc(C(=O)Nc2cccc(CC)n2)cc1 | inactive | inactive | – | – | – | –
20 | CCCCCCNc1cccc(NC(=O)c2ccc(OCCC)cc2)n1 | inactive | inactive | – | – | – | –
21 | C=CCOc1ccc(C(=O)Nc2cccc(CC)n2)cc1 | inactive | inactive | – | – | – | –
22 | CCCOc1ccc(C(=O)Nc2cccc(Nc3ccccc3)n2)cc1 | inactive | inactive | – | – | – | –
23 | CCCOc1ccc(C(=O)Nc2cccc(N3CCCCC3)n2)cc1 | inactive | inactive | – | – | – | –
24 | CCCOc1ccc(C(=O)Nc2cccc(Nc3ccc(F)cc3)n2)cc1 | inactive | inactive | – | – | – | –
25 | CCCOc1ccc(C(=O)Nc2cccc(Nc3ccc(Cl)cc3)n2)cc1 | inactive | inactive | – | – | – | –
26 | CCCOc1ccc(C(=O)Nc2cnccn2)cc1 | inactive | inactive | – | 23.2 µM | – | –
27 | CCCOc1ccc(C(=O)Nc2cccc(Nc3cccc(F)c3)n2)cc1 | inactive | inactive | – | – | – | –
28 | C=C(C)COc1ccc(C(=O)Nc2cccc(C)n2)cc1 | inactive | inactive | – | 19.6 µM | 24.7 µM | 1.3
